Measurements taken from PMC7497807 (Blood cancer discovery, 2020).
No end group written: not given here.

Biological target: T1, MBP-ENL (Homo sapiens, UniProt Q03111)
T1 sequence (Q03111 1-559): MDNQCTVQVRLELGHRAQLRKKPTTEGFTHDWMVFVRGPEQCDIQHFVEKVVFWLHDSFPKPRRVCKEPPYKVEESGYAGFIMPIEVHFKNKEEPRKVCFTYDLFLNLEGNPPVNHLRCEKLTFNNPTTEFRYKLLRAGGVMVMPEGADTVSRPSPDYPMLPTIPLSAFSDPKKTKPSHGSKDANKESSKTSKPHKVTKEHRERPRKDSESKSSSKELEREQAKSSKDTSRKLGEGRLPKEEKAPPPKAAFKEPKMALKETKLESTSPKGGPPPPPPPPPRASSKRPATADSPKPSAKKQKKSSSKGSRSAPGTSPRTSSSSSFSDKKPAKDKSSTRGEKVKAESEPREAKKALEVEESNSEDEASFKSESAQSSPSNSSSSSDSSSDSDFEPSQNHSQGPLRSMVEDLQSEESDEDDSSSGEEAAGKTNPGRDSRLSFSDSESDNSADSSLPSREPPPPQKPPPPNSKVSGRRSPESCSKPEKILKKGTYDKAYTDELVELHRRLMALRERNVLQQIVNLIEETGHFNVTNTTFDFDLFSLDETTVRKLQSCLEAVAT
Experiment: FA binding of fluorescein-labeled peptides to MBP-ENL
Conditions: fluorescence anisotropy, fluorescein-labeled peptide, MBP-ENL versus MBP-AF9
In short: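 Fluorescence anisotropy titrations of fluoresceinated peptides spanning the AF9-binding motif of each binding partner, run with MBP-ENL and, in parallel, MBP-AF9. A KD was obtained for each protein–peptide pair, and the fold change was taken as AF9 KD/ENL KD. Each measurement was run in three replicates, with error given as SEM.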

- affinity for ENL compared with affinity for AF9 (in words): substantial enhancement in binding
Substance: FITC-CBX8: fluorescein-labeled CBX8 peptide (AQGGRPSLIARIPVARILGDPEEE; also: fluorescein-labeled, attachment not given here)
